Compound activity as filed in PubChem.
HTR2A ag: mouse HTR2A agonism via beta-arrestin recruitment | P35363 | CHO-K1 mHTR2A beta-arrestin complementation, luminescence; percent of 30 µM serotonin response | activation, % at 7.6 µM | 360,000 compounds, 0.66% hits | AID 624169;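 active = activation above a run cutoff, the mean activation of all tested compounds plus 3 SD, cut at about 14% in these data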
Target sequence (P35363 whole entry, looked up): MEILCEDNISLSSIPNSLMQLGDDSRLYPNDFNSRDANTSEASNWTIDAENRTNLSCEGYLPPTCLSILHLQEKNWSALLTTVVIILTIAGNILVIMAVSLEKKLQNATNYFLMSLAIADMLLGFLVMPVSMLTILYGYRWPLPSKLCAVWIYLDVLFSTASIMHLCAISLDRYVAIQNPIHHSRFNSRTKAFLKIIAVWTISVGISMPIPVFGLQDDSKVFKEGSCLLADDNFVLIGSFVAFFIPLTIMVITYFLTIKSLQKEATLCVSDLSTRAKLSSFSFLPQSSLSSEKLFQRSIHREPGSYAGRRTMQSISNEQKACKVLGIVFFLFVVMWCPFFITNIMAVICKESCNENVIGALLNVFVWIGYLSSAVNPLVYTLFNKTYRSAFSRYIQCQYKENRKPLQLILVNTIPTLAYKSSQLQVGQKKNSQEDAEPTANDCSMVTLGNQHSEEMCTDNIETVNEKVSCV
APJ agonist: activates the human apelin receptor APJ; 330,000 compounds, 0.11% hits; P35414; CHO-K1 APJ PathHunter beta-arrestin, luminescence; 0% DMSO wells, 100% apelin; AID 2520; activation, % at 20 µM;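 active = activation more than six SD over the plate average, tested at 20 µM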
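Incubation: overnight seeding, 90 min compound at 25 °C, 1 h detection; test system: PathHunter CHO-K1 APJ (AGTRL-1) beta-arrestin reporter cells; amount: 1000 cells/well; doses: one dose, 20 µM compound, 1% DMSO; measured by: beta-gal luminescence; measure: agonist-driven arrestin binding to APJ; benchmarks: negative DMSO alone, positive Apelin-13 at 10 nM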
NTR1 ag: agonists of human neurotensin receptor NTR1. P30989. 330,000 compounds, 0.17% hits. NTR1-U2OS beta-arrestin-GFP spot imaging, agonist mode. activation, % at 20 µM. AID 493036;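 active = activation at or above 40% of the spot to cytoplasm intensity ratio, with at least 20 cells analyzed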
APJ antagonist: APJ receptor antagonism. CHO-K1 APJ beta-arrestin complementation, luminescence. 330,000 compounds, 0.32% hits. P35414. inhibition, % at 20 µM. AID 2521;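 active = inhibition above about 40% at 20 µM, limit read from the data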;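 note: cells challenged with 10 nM apelin-13 agonist together with compound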
CXCR6 block: CXCR6 (human) receptor inhibition. CHO-K1 PathHunter CXCR6 beta-arrestin, luminescence. inhibition, % at 20 µM. AID 602244. O00574. 360,000 compounds, 0.36% hits; in the data active = inhibition above about 34%, passing the limit was not always enough;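 note: antagonist mode with CXCL16 agonist at 10 nM final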
CCR6 antagonist: antagonists of human CCR6 receptor. P51684. CHO-K1 CCR6 PathHunter beta-arrestin, luminescence, CCL20-stimulated. inhibition, % at 20 µM. 340,000 compounds, 0.49% hits. AID 493098;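 active = compounds whose inhibition of the agonist-driven luminescence signal at 20 µM reaches about 50%, limit read from the data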;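 note: cells stimulated with CCL20 at 14 nM final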
Numbers stand for hits; – = inactive; · = not tested or not shown. The list is not random: actives were taken first. Their share in the collection is about 1.5%.

SMILES	HTR2A ag	APJ agonist	NTR1 ag	APJ antagonist	CXCR6 block	CCR6 antagonist
C/C(=N\Nc1ncc(Cl)cc1Cl)c1ccccn1	–	·	·	·	50	–
CC(C)(C)c1ccc(S(=O)(=O)/N=C2\C=C(NS(=O)(=O)c3ccccc3)C(=O)c3ccccc32)cc1	–	–	–	–	–	50
CN=c1scc(-c2ccccc2F)n1/N=C/c1ccc(O)c(O)c1O	–	·	·	·	–	–
CCOC(=O)Cn1c(=O)c(-c2ccccc2NCc2ccccc2)nc2ccccc21	–	–	–	–	–	–
CC(=O)N1N=C(c2cccc([N+](=O)[O-])c2)OC1c1ccccc1Cl (centres undefined)	–	–	–	–	–	50
O=[N+]([O-])c1ccccc1S(=O)(=O)Nc1ccc2c(c1)OCCO2	–	–	–	–	–	–
CCOc1ccc(C(=O)/C=C/c2cn(CN3CCN(C)CC3)c3ccccc23)cc1	–	–	49	–	–	–
COc1ccc(CCNC(=O)C2CCN(C(=O)c3ccccc3)CC2)cc1	·	–	–	–	·	57
Cc1csc(N=Nc2ccc(N(C)C)cc2)[n+]1[O-]	–	·	·	·	46.8	·
O=C(CCc1ccccc1)NNC(=S)NC(=O)c1ccccc1	–	–	–	–	–	69
CCn1c(C)cc2c(c1=O)C(c1ccc3c(c1)OCO3)C(C#N)=C(N)O2 (centres undefined)	15	–	–	–	–	–
Cc1[nH]c2ccccc2c1/C=N/Nc1ccc([N+](=O)[O-])cc1S(=O)(=O)Nc1ccc(Cl)cc1	–	–	–	–	42.4	57.0
CN(C)CC(CCC(CN(C)C)C(=O)c1ccccc1)C(=O)c1ccccc1 (centres undefined)	–	·	·	·	76	98
COc1ccccc1C(=O)NNC1=C(C(=O)C(F)(F)F)CCC1	–	–	–	–	44.3	59.4
C=C(CN(C)C)C(=O)c1ccc(OC2OC(COC(C)=O)C(OC(C)=O)C(OC(C)=O)C2OC(C)=O)cc1 (centres undefined)	–	·	·	·	89.6	100.0
C#CCOCCOCCOCCNc1nc(N2CCN(C(=O)CCCCCCCCCCNC(=O)[C@H]([C@@H](C)CC)n3cc(CCCCCN)nn3)CC2)nc(N2CCN(C(=O)CCCCCCCCCCNC(=O)[C@H](CO)n3cc(CCCCCN)nn3)CC2)n1	–	–	–	–	–	–
N#C/C(=C\c1cccc([N+](=O)[O-])c1)C(=O)NCc1ccc(Cl)cc1	–	·	·	·	65	·
Cc1ccc(SCC(=O)OCC(=O)N(C)C2CCS(=O)(=O)C2)cc1C (centres undefined)	–	–	–	–	–	–
COc1ccc(NC(=O)CSc2ccc3nnc(-c4cccnc4)n3n2)cc1OC	–	–	–	–	–	–
O=C1Nc2ccccc2C1=Nc1ccc(Cl)cc1	–	·	·	·	–	65
Cc1ccc(S(=O)(=O)/N=C2\C=C(NS(=O)(=O)c3ccccc3)C(=O)c3ccccc32)c(C)c1	–	·	·	·	–	–
Cc1ccc(-n2c(Cl)c(Cl)nc(Cl)c2=O)cc1	–	·	·	·	60.7	82.1
COc1cc(C)c(C)cc1S(=O)(=O)NC1CC(C)(C)NC(C)(C)C1	–	–	–	–	–	–
CCN(c1ccccc1)S(=O)(=O)c1ccc2c(c1)C(C)(C)C(=O)N2C	–	–	–	–	–	–
CCc1ccc(Nc2nc(N3CCOCC3)nc(N3CCOCC3)n2)cc1	–	–	–	–	–	–
SMILES	HTR2A ag	APJ agonist	NTR1 ag	APJ antagonist	CXCR6 block	CCR6 antagonist
Cc1ccc(NC2=C/C(=N/S(=O)(=O)c3cccs3)c3ccccc3C2=O)cc1	–	–	–	–	–	59
C=C(C)c1cccc(C(C)(C)NC(=O)NCc2ccc(OC)c(OC)c2)c1	24	–	–	–	–	–
O=C(NCc1ccccc1)N1CCN(c2ccc(Cl)c(Cl)c2)CC1	18.2	–	–	–	–	–
N#Cc1ccc(CN2CCN(C(=O)CC(NC(=O)c3ccccc3)c3ccccc3)CC2)cc1 (centres undefined)	–	–	–	–	–	–
C=CCn1c2ccccc2c2nnc(SCC(=O)Nc3cc(C)on3)nc21	–	–	–	–	–	55
CCN(c1ccccc1)S(=O)(=O)c1cccc(C(=O)NCC(c2ccc(F)cc2)N2CCOCC2)c1 (centres undefined)	–	·	·	·	–	–
Cc1ccc(S(=O)(=O)/N=C2\C=C(Nc3ccc(O)cc3)C(=O)c3ccccc32)cc1	–	–	–	–	–	63
CCOC(=O)C1CCN(C(=O)c2cc(COc3ccc(F)cc3F)on2)CC1	–	–	–	–	–	–
CC1(C)CC(=O)C2=C(C1)Nc1ccccc1N=C2	·	–	–	58	·	·
O=C1C(=Cc2ccc(Cl)cc2)Cc2ccccc21	–	·	·	·	–	·
CC(=O)Nc1ccc(NC(=O)c2nc(S(=O)(=O)Cc3ccccc3)ncc2Cl)cc1	–	–	–	–	–	–
CCOC(=O)c1sc(NC(=O)CN2CCN(c3ccccc3)CC2)nc1C	–	–	–	–	–	–
COc1ccc(NC(=O)c2ccc(CN3CCN(c4ccccc4)CC3)cc2)cc1OC	–	–	–	–	–	–
CCCCC(O)(CCCC)C(=O)NN(C(=O)OC)c1ccc(C)cc1	–	–	–	–	–	–
O=C1c2cccc(NCCCNCCO)c2C(=O)c2cccc(NCCCNCCO)c21	–	·	·	·	–	–
Cc1ccc(-c2cc(-c3ccc(Cl)cc3)c(C#N)c(N)n2)o1	–	–	–	–	–	86
CNCc1ccccc1Sc1cc(O)ccc1O	–	–	–	–	–	83.8
CCCCN(CCCC)C(=O)c1cc(Cl)ccc1[N+](=O)[O-]	–	–	–	–	–	–
C/C(=N\NC(=O)C(O)c1ccccc1)c1cccnc1 (centres undefined)	–	–	–	–	–	–
O=C1C(Cl)=C(Nc2ccc3cn[nH]c3c2)C(=O)c2ccccc21	–	·	·	·	56	78
O=[N+]([O-])c1cc(Cl)cc(/C=N/n2cnnc2)c1O	–	–	–	–	32	–
C/C(=N\NC(=S)NCc1ccccc1)c1ccc(C(C)(C)C)cc1	–	–	–	–	–	62
CC(=O)C1=C(O)C(=O)OC1c1ccc(C)cc1 (centres undefined)	–	–	–	–	–	–
Cn1c2ccccc2c2nnc(SCC(=O)Nc3cccc(C(=O)O)c3)nc21	–	–	–	–	–	–
C=C1CC(Cn2cc(Br)c(=O)[nH]c2=O)(c2ccc(-c3ccccc3)cc2)OC1=O (centres undefined)	–	·	·	·	43	·
SMILES	HTR2A ag	APJ agonist	NTR1 ag	APJ antagonist	CXCR6 block	CCR6 antagonist
CN(C)c1ccc(C=c2c3ccccc3n3c2c2c([n+]3C)CCCC2)cc1	–	·	·	·	45	–
O=C1C2CCC(C2)C1CN1CCOCC1 (centres undefined)	–	·	·	·	–	–
COc1ccc(-c2cc(C(=O)NC(C)c3ccccn3)c3ccccc3n2)cc1OC (centres undefined)	20	–	–	–	–	–
O=C(NC1CCCCCC1)C1CCCN(S(=O)(=O)c2cnc[nH]2)C1 (centres undefined)	24	–	–	–	–	–
COCCCn1c(SCc2ccccc2)nc2cc(OC)c(OC)cc2c1=N	–	–	–	–	–	–
CCC[C@@H]1C[C@@H](C(=O)NC(C(C)Cl)[C@H]2O[C@H](SC)[C@H](O)[C@@H](O)[C@H]2O)N(C)C1 (some centres undefined)	39.8	–	–	–	–	–
O=C(CSCc1cccc(Br)c1)N=Nc1c(O)[nH]c2ccccc12	–	–	–	–	–	–
